The record followed here is ChEMBL document CHEMBL3352671, “Inhibitory and mechanistic investigations of oxo-lipids with human lipoxygenase isozymes” (Bioorg Med Chem, 2014).

SMILES strings stand for the structures. The source made the active and inactive calls. No cut-off for these calls is given here.

Assay [1] addresses T1, Polyunsaturated fatty acid lipoxygenase ALOX15 (Oryctolagus cuniculus, UniProt P12530).
T1 sequence (P12530 whole entry): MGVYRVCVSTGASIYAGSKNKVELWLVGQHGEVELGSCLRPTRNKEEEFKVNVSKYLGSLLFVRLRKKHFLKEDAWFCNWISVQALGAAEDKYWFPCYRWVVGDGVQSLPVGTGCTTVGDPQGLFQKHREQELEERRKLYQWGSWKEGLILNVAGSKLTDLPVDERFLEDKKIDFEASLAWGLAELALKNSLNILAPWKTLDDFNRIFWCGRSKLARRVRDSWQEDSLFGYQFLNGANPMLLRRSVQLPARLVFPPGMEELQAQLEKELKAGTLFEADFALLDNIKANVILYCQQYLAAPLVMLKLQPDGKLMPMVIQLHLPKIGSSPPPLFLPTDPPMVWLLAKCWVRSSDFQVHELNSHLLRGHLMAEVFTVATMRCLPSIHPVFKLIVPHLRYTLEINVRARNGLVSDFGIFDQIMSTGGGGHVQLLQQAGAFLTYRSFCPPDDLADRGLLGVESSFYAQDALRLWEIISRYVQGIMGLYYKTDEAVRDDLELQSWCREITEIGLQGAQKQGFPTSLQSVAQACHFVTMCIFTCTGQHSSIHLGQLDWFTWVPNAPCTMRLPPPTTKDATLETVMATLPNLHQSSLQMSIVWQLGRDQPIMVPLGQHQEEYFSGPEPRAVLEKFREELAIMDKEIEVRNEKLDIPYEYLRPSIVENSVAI
Kind of assay: Inhibition of rabbit reticulocyte 15-LOX by UV-visible spectrophotometry. In short, it runs like this:
(§1)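 Enzyme was h15-LOX-2 (~200 nM) or rabbit 15-LOX (~50 nM), in 25 mM HEPES pH 7.5, 0.01% Triton X-100, 10 μM AA, stirred 2 mL at 23°C. Product was monitored at 234 nm.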

The nature of assay [2]: Inhibition of soybean 15-lipoxygenase-1 by UV-visible spectrophotometry. Also noted: species or system Glycine max. In short, it runs like this:
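Soybean 15-LOX-1 (~2 nM) was assayed in 100 mM borate pH 9.2, 0.01% Triton X-100, 10 μM AA, stirred 2 mL at 23°C. Conjugated diene was read at 234 nm.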

Assay [3] deals with T2, Polyunsaturated fatty acid lipoxygenase ALOX15B (Homo sapiens, UniProt O15296).
T2 sequence (O15296 whole entry): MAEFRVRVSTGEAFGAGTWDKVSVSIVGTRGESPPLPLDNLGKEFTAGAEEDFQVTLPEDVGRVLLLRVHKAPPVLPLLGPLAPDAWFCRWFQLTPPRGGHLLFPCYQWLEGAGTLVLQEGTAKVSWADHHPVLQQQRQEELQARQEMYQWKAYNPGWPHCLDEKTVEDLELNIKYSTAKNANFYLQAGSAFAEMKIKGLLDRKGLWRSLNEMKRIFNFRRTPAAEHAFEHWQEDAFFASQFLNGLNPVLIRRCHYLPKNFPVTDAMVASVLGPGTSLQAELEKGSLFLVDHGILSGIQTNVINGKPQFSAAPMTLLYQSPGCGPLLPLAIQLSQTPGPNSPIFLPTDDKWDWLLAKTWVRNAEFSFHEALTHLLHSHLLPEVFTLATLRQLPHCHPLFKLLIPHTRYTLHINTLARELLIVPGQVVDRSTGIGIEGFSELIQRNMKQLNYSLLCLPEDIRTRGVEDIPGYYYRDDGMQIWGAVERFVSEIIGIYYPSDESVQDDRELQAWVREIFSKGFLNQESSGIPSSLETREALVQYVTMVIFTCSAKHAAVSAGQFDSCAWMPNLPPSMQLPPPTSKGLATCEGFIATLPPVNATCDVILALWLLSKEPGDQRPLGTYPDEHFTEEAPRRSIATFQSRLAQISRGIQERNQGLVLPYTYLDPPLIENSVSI
Kind of assay: Inhibition of human reticulocyte 15-lipoxygenase-2 by UV-visible spectrophotometry. Conditions: in the assay text read “epithelial” for “reticulocyte”. In short, it runs like this:
as §1

In the next assay the test system is Glycine max. In words: Irreversible inhibition of soybean 15-lipoxygenase-1. Summed up:
(§2)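 Time-dependent inactivation: h15-LOX-1 or s15-LOX-1 was incubated on ice with neat oxo-lipid oil (no solvent) at ≥5 concentrations for varied times. Residual activity was then measured under the UV 234 nm assay conditions for each enzyme and compared with an enzyme-only control. ka was taken as the slope of ln(% activity) versus time, and Ki and k2 from a replot of ka versus [I].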

For assay [4], the target named is T3, Polyunsaturated fatty acid lipoxygenase ALOX12 (Homo sapiens, UniProt P18054).
T3 sequence (P18054 whole entry): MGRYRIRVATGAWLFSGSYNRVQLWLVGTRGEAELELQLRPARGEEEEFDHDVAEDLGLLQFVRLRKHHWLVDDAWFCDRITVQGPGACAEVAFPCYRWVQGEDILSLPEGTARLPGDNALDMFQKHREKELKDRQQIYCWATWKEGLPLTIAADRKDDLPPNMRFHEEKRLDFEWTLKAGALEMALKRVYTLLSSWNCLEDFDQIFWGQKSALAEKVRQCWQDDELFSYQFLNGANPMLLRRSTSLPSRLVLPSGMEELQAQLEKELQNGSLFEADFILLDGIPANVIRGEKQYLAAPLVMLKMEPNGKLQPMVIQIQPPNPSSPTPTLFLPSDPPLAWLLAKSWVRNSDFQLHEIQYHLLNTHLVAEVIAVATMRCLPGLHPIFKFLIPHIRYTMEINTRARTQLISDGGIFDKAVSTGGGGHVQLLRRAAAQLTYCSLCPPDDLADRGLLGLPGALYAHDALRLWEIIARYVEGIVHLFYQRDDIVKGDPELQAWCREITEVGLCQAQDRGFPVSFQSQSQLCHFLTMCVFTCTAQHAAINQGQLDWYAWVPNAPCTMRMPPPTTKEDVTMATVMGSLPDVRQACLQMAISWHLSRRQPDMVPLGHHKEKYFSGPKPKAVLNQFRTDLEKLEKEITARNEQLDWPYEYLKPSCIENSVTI
In words: Inhibition of human platelet 12-lipoxygenase by UV-visible spectrophotometry. In short, it runs like this:
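h12-LOX (~100 nM total protein) in 25 mM HEPES pH 8.0, 0.01% Triton X-100, 10 μM AA, run as stirred 2 mL reactions at 23°C. Diene formation was read at 234 nm.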

Assay [5] has as its target T4, Polyunsaturated fatty acid 5-lipoxygenase (Homo sapiens, UniProt P09917).
T4 sequence (P09917 whole entry): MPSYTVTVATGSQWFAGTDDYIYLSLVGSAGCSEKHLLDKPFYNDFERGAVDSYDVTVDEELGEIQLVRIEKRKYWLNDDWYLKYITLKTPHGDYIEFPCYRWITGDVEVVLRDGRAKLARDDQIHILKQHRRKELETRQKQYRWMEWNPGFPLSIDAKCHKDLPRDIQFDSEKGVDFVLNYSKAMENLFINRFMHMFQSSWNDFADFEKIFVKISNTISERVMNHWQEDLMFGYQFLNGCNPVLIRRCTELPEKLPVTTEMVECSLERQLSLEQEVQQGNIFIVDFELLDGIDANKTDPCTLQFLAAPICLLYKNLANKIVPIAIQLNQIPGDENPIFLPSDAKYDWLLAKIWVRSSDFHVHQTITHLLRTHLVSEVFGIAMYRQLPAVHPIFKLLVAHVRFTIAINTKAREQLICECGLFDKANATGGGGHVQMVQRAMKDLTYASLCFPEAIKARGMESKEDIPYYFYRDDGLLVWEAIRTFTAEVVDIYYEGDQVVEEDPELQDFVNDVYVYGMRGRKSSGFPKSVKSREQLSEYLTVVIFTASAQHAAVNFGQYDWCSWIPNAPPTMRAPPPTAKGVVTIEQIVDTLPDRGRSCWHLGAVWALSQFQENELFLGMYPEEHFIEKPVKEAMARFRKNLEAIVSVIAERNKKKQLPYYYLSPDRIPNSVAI
Kind of assay: Inhibition of human leukocyte 5-lipoxygenase by UV-visible spectrophotometry.

Assay [6] has as its target T5, Polyunsaturated fatty acid lipoxygenase ALOX15 (Homo sapiens, UniProt P16050).
T5 sequence (P16050 whole entry): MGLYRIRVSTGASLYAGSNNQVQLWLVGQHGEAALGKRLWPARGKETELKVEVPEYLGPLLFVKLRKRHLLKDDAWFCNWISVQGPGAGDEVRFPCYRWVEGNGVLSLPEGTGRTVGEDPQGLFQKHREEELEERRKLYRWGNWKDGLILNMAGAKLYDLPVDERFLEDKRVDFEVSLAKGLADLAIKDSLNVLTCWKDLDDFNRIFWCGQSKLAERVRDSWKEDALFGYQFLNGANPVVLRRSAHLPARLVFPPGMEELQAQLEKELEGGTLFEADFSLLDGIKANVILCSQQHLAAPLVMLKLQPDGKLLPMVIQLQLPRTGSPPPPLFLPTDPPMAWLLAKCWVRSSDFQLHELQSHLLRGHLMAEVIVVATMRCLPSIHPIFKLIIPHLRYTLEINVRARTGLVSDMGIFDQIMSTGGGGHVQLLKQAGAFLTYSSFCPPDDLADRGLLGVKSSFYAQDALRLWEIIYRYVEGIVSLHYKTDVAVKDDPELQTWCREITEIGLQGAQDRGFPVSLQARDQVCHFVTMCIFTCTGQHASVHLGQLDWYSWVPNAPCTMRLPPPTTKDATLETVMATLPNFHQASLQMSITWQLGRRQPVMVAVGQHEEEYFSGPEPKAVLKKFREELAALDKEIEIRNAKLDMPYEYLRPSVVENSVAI
Kind of assay: Inhibition of human reticulocyte 15-lipoxygenase-1 by UV-visible spectrophotometry. In short, it runs like this:
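Purified h15-LOX-1 (~60 nM total protein) in stirred 2 mL reactions at 23°C, 25 mM HEPES pH 7.5, 0.01% Triton X-100, 10 μM AA. Rate followed as conjugated diene formation at 234 nm. IC50 from at least five inhibitor concentrations by hyperbolic saturation fit, triplicate. Weak inhibitors approximated from one-point screen at 25 μM (triplicate).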

Assay [7] has as its target T6, Polyunsaturated fatty acid lipoxygenase ALOX12 (Homo sapiens) (UniProt P18054).
T6 sequence (whole entry): T3 sequence (P18054 whole entry)

Assay [8] concerns the target T6, Polyunsaturated fatty acid lipoxygenase ALOX12 (Homo sapiens). The source holds these as a separate data set.
The target in assay [9] is T5, Polyunsaturated fatty acid lipoxygenase ALOX15. Kind of assay: Irreversible inhibition of human reticulocyte 15-lipoxygenase-1 by assessed as equilibrium inhibitor constant. In short, it runs like this:
as §2

On to `CCCCCC(=O)/C=C/C=C\CCCCCCCC(=O)O`, for which the IC50 in assay [1], in assay [2], in [3], in assay [4], in assay [5] (read-out: IC50) and in assay [6] was > 100 µM throughout. For the same molecule, the inhibition entry in the assay with Glycine max was “inactive”.

`CCCCC/C=C\C/C=C\C/C=C\C=C\C(=O)CCCC(=O)O` [5-OXO-ETE]: the IC50 is > 25 µM in assay [1]; > 100 µM in assay [2]; > 100 µM in [3]; 15 µM in assay [4]; “Not Active” in [5]; > 25 µM in assay [6].

As to `CCCCCC(=O)/C=C/C=C\C/C=C\C/C=C\CCCC(=O)O`, the Kiuc in assay [7] amounted to 2.1 µM. Moreover, the IC50 is > 50 µM in [1]; > 100 µM in [2]; > 100 µM in assay [3]; 1 µM in assay [4]; > 100 µM in [5] (read-out: IC50); > 25 µM in assay [6]. In assay [8], this molecule came in with a Kic of 0.087 µM.

Regarding `CCCCC/C=C\CC(=O)/C=C/C=C\C/C=C\CCCC(=O)O`, the IC50 is > 50 µM in assay [1]; > 100 µM in assay [2]; > 100 µM in [3]; 8 µM in [4]; > 50 µM in assay [5] (read-out: IC50); 3 µM in [6]. The Ki in [9] worked out at 36.8 µM.
